Marks after values point to notes of the source that are not given here.
Assays:
[1] = system: Japanese patients with T2DM; assay: Plasma glucose concentrations, 7-day once-daily dosing; type: in vivo, human
In short: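 Plasma glucose was measured by a glucose dehydrogenase enzymatic UV method. Sampling was pre-breakfast/pre-dose and 0.5–24 h after breakfast on Day −1, after dosing on Days 1 and 7, and pre-breakfast on Days 11 and 14. Standardized ~600 kcal meals were given, with lunch and dinner at 4 and 12 h. AUC, Cmax and tmax were non-compartmental. MPG was the mean of the 0, 2, 4, 6, 12, 14 and 16 h values. LS mean difference vs placebo with 95% CI.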

healthy Japanese males = details: healthy subjects on luseogliflozin; cited from earlier work

SMILES: CCOc1ccc(Cc2cc([C@@H]3S[C@H](CO)[C@@H](O)[C@H](O)[C@H]3O)c(OC)cc2C)cc1 [Luseogliflozin, (1S)-1,5-anhydro-1-[5-(4-ethoxybenzyl)-2-methoxy-4-methylphenyl]-1-thio-D-glucitol]
- FPG (24 h after dose) ([1]; 2.5 mg OD, Day 1): 141 ± 23 mg/dL
- FPG (24 h after dose) LS mean difference vs placebo (95% CI) ([1]; 2.5 mg OD, Day 1): −23.0 (−31.6, −14.4)* mg/dL
- MPG0–16h ([1]; 2.5 mg OD, Day 1): 210 ± 35.7 mg/dL
- MPG0–16h LS mean difference vs placebo (95% CI) ([1]; 2.5 mg OD, Day 1): −23.8 (−33.7, −13.9)* mg/dL
- Plasma glucose AUC0–4h (after breakfast) ([1]; 2.5 mg OD, Day 1): 868 ± 166 mg·h/dL
- Plasma glucose AUC0–4h (after breakfast) LS mean difference vs placebo (95% CI) ([1]; 2.5 mg OD, Day 1): −106 (−159, −53.6)* mg h/dL
- Plasma glucose AUC4–8h (after lunch) ([1]; 2.5 mg OD, Day 1): 879 ± 176 mg·h/dL
- Plasma glucose AUC4–8h (after lunch) LS mean difference vs placebo (95% CI) ([1]; 2.5 mg OD, Day 1): −147 (−224, −69.0)* mg h/dL
- Plasma glucose AUC12–16h (after dinner) ([1]; 2.5 mg OD, Day 1): 944 ± 123 mg·h/dL
- Plasma glucose AUC12–16h (after dinner) LS mean difference vs placebo (95% CI) ([1]; 2.5 mg OD, Day 1): −71.1 (−123, −19.2)* mg h/dL
- Plasma glucose C max0–4h (after breakfast) ([1]; 2.5 mg OD, Day 1): 254 ± 48.7 mg/dL
- Plasma glucose C max4–8h (after lunch) ([1]; 2.5 mg OD, Day 1): 250 ± 54.5 mg/dL
- Plasma glucose C max4–8h (after lunch) LS mean difference vs placebo (95% CI) ([1]; 2.5 mg OD, Day 1): −43.5 (−67.2, −19.7)* mg/dL
- Plasma glucose C max12–16h (after dinner) ([1]; 2.5 mg OD, Day 1): 279 ± 40.2 mg/dL
- Plasma glucose C max12–16h (after dinner) LS mean difference vs placebo (95% CI) ([1]; 2.5 mg OD, Day 1): −26.1 (−44.6, −7.60)* mg/dL
- FPG (24 h after dose) ([1]; 2.5 mg OD, Day 7): 122 ± 14 mg/dL
- FPG (24 h after dose) LS mean difference vs placebo (95% CI) ([1]; 2.5 mg OD, Day 7): −41.3 (−53.5, −29.0)* mg/dL
- MPG0–16h ([1]; 2.5 mg OD, Day 7): 181 ± 21.2 mg/dL
- MPG0–16h LS mean difference vs placebo (95% CI) ([1]; 2.5 mg OD, Day 7): −50.1 (−66.7, −33.4)* mg/dL
- Plasma glucose AUC0–4h (after breakfast) ([1]; 2.5 mg OD, Day 7): 738 ± 102 mg·h/dL
- Plasma glucose AUC0–4h (after breakfast) LS mean difference vs placebo (95% CI) ([1]; 2.5 mg OD, Day 7): −221 (−297, −145)* mg h/dL
- Plasma glucose AUC4–8h (after lunch) ([1]; 2.5 mg OD, Day 7): 802 ± 127 mg·h/dL
- Plasma glucose AUC4–8h (after lunch) LS mean difference vs placebo (95% CI) ([1]; 2.5 mg OD, Day 7): −250 (−348, −152)* mg h/dL
- Plasma glucose AUC12–16h (after dinner) ([1]; 2.5 mg OD, Day 7): 828 ± 63.2 mg·h/dL
- Plasma glucose AUC12–16h (after dinner) LS mean difference vs placebo (95% CI) ([1]; 2.5 mg OD, Day 7): −149 (−224, −73.6)* mg h/dL
- Plasma glucose C max0–4h (after breakfast) ([1]; 2.5 mg OD, Day 7): 219 ± 26.3 mg/dL
- Plasma glucose C max4–8h (after lunch) ([1]; 2.5 mg OD, Day 7): 230 ± 30.0 mg/dL
- Plasma glucose C max4–8h (after lunch) LS mean difference vs placebo (95% CI) ([1]; 2.5 mg OD, Day 7): −65.6 (−94.0, −37.1)* mg/dL
- Plasma glucose C max12–16h (after dinner) ([1]; 2.5 mg OD, Day 7): 250 ± 23.3 mg/dL
- Plasma glucose C max12–16h (after dinner) LS mean difference vs placebo (95% CI) ([1]; 2.5 mg OD, Day 7): −36.2 (−61.2, −11.3)* mg/dL
- FPG (24 h after dose) ([1]; 5 mg OD, Day 1): 132 ± 12 mg/dL
- FPG (24 h after dose) LS mean difference vs placebo (95% CI) ([1]; 5 mg OD, Day 1): −20.8 (−29.5, −12.1)* mg/dL
- MPG0–16h ([1]; 5 mg OD, Day 1): 173 ± 26.7 mg/dL
- MPG0–16h LS mean difference vs placebo (95% CI) ([1]; 5 mg OD, Day 1): −27.4 (−37.4, −17.4)* mg/dL
- Plasma glucose AUC0–4h (after breakfast) ([1]; 5 mg OD, Day 1): 752 ± 87.6 mg·h/dL
- Plasma glucose AUC0–4h (after breakfast) LS mean difference vs placebo (95% CI) ([1]; 5 mg OD, Day 1): −100 (−154, −46.5)* mg h/dL
- Plasma glucose AUC4–8h (after lunch) ([1]; 5 mg OD, Day 1): 710 ± 120 mg·h/dL
- Plasma glucose AUC4–8h (after lunch) LS mean difference vs placebo (95% CI) ([1]; 5 mg OD, Day 1): −104 (−183, −25.1)* mg h/dL
- Plasma glucose AUC12–16h (after dinner) ([1]; 5 mg OD, Day 1): 766 ± 118 mg·h/dL
- Plasma glucose AUC12–16h (after dinner) LS mean difference vs placebo (95% CI) ([1]; 5 mg OD, Day 1): −133 (−184, −81.7)* mg h/dL
- Plasma glucose C max0–4h (after breakfast) ([1]; 5 mg OD, Day 1): 231 ± 16.6 mg/dL
- Plasma glucose C max4–8h (after lunch) ([1]; 5 mg OD, Day 1): 207 ± 33.1 mg/dL
- Plasma glucose C max4–8h (after lunch) LS mean difference vs placebo (95% CI) ([1]; 5 mg OD, Day 1): −32.4 (−56.5, −8.28)* mg/dL
- Plasma glucose C max12–16h (after dinner) ([1]; 5 mg OD, Day 1): 225 ± 33.2 mg/dL
- Plasma glucose C max12–16h (after dinner) LS mean difference vs placebo (95% CI) ([1]; 5 mg OD, Day 1): −41.8 (−60.2, −23.5)* mg/dL
- FPG (24 h after dose) ([1]; 5 mg OD, Day 7): 126 ± 13 mg/dL
- FPG (24 h after dose) LS mean difference vs placebo (95% CI) ([1]; 5 mg OD, Day 7): −30.6 (−43.1, −18.1)* mg/dL
- MPG0–16h ([1]; 5 mg OD, Day 7): 168 ± 27.8 mg/dL
- MPG0–16h LS mean difference vs placebo (95% CI) ([1]; 5 mg OD, Day 7): −38.9 (−55.7, −22.1)* mg/dL
- Plasma glucose AUC0–4h (after breakfast) ([1]; 5 mg OD, Day 7): 708 ± 87.5 mg·h/dL
- Plasma glucose AUC0–4h (after breakfast) LS mean difference vs placebo (95% CI) ([1]; 5 mg OD, Day 7): −162 (−239, −84.9)* mg h/dL
- Plasma glucose AUC4–8h (after lunch) ([1]; 5 mg OD, Day 7): 710 ± 105 mg·h/dL
- Plasma glucose AUC4–8h (after lunch) LS mean difference vs placebo (95% CI) ([1]; 5 mg OD, Day 7): −184 (−284, −84.3)* mg h/dL
- Plasma glucose AUC12–16h (after dinner) ([1]; 5 mg OD, Day 7): 755 ± 137 mg·h/dL
- Plasma glucose AUC12–16h (after dinner) LS mean difference vs placebo (95% CI) ([1]; 5 mg OD, Day 7): −131 (−205, −57.5)* mg h/dL
- Plasma glucose C max0–4h (after breakfast) ([1]; 5 mg OD, Day 7): 222 ± 19.4 mg/dL
- Plasma glucose C max4–8h (after lunch) ([1]; 5 mg OD, Day 7): 211 ± 35.1 mg/dL
- Plasma glucose C max4–8h (after lunch) LS mean difference vs placebo (95% CI) ([1]; 5 mg OD, Day 7): −41.0 (−69.8, −12.1)* mg/dL
- Plasma glucose C max12–16h (after dinner) ([1]; 5 mg OD, Day 7): 223 ± 38.8 mg/dL
- Plasma glucose C max12–16h (after dinner) LS mean difference vs placebo (95% CI) ([1]; 5 mg OD, Day 7): −33.7 (−58.4, −9.02)* mg/dL
- mean UGE (healthy Japanese males): 58.0 g/day
